Hits are enriched below; roughly 2.9% of the tested compounds scored in any of these assays.
SENP1 inh = SENP1 (human) catalytic domain inhibition | Q9P0U3 | recombinant SENP1 catalytic domain, CyPet-SUMO1-YPet FRET cleavage | inhibition, % at 10 µM | 360,000 tested, 0.21% active | AID 624204;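 active = inhibition at least 30% at 10 µM, raw YFP signal under a set limit, fluorescence ratio 0.5 to 1.5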;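 also: 0% = enzyme with DMSO and 100% = no enzyme wells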
Target sequence (Q9P0U3 419-644 limits assumed): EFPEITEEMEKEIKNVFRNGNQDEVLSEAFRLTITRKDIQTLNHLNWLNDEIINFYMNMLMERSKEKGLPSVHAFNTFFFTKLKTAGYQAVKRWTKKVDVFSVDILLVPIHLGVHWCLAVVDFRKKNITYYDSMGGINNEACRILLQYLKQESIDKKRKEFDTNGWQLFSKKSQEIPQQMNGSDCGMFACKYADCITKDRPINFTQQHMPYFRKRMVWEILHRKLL
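Test system: hSENP1 catalytic domain, recombinant; Amount: 20 pM final SENP1 enzyme; Medium: Tris pH 8 buffer plus EDTA, NaCl, BME, BSA, NP40, catalase; Schedule: 50 min enzyme reaction, room temperature, light-protected; Technique: FRET fluorescence in CFP and YFP emission channels; Controls: no-enzyme wells low, DMSO-plus-enzyme wells high control.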
HSP90 inh = inhibitors of HSP90 luciferase refolding in rabbit reticulocyte lysate. luciferase refolding luminescence, 3 h. 290,000 tested, 0.91% active. inhibition, % at 5.6 µM;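 active = inhibition above the screen-wide mean plus 3 SD, computed separately per campaign, cut at about 16% in these data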;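 also: 0% = DMSO wells and 100% = 60 µM geldanamycin wells; inhibitors lower the luminescence because luciferase stays unfolded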
SENP7 block = SENP7 protease inhibition; Q9BQF6; recombinant SENP7, Z-RLRGG-aminoluciferin luminescence, 40 min; inhibition, % at 5 µM; 330,000 tested, 1.5% active; AID 434973;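 active = inhibition above about 50% at the single test dose, limit read from the data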;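 also: plate controls were DMSO with enzyme for no effect and no enzyme buffer wells for full effect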
SENP8 block-1 = blocks the human protease SENP8; purified SENP8, Z-RLRGG-aminoluciferin cleavage, luminescence; inhibition, % at 10 µM; 330,000 tested, 1.2% active; Q96LD8; in the data active = inhibition above about 50%
Target sequence (Q96LD8 whole entry, looked up): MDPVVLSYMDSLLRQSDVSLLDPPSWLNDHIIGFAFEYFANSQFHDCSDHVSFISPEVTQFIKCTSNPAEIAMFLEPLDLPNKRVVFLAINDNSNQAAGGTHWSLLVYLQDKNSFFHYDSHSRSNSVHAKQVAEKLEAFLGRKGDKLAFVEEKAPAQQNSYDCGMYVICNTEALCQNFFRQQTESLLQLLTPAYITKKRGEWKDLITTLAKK
SENP8 block-2 = inhibitors of human SENP8 protease; inhibition, % at 20 µM; 360,000 tested, 0.64% active; AID 602440; Q96LD8; recombinant SENP8, Nedd8 substrate fluorescence; in the data active = inhibition mostly above about 40%, no sharp cut-off; inactive = mostly below about 27%
SENP6 block = inhibitors of human SENP6 protease. inhibition, % at 10 µM. Q9GZR1. AID 2599. Recombinant SENP6 catalytic domain, aminoluciferin luminescence. 330,000 tested, 1.8% active;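 active = inhibition above about 50% at the single tested dose, limit read from the data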;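 also: plate controls were DMSO wells with enzyme for no effect and DMSO wells lacking enzyme for full effect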
SENP8 conf = human SENP8 inhibition, confirmed; Recombinant SENP8, Z-RLRGG-aminoluciferin luminescence, 60 min; inhibition, % at 12.5 µM; shares compounds with SENP7 block; 6,200 tested, 40% active; AID 488912;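 active = mean inhibition across replicates above about 50%, limit read from the data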
SENP6 conf = human SENP6 inhibition, confirmed; recombinant SENP6, Z-RLRGG-aminoluciferin luminescence; inhibition, % at 12.5 µM; shares compounds with SENP7 block; 6,200 tested, 58% active; AID 488915
SENP7 conf = confirmation of human SENP7 protease inhibitors | shares compounds with SENP7 block | recombinant SENP7, Z-RLRGG-aminoluciferin luminescence, 40 min | inhibition, % at 12.5 µM | 6,200 tested, 69% active | AID 488917
Casp3 select = selectivity test for SENP inhibitors: human caspase-3 inhibition; shares compounds with SENP7 block; purified caspase-3, Z-DEVD-aminoluciferin luminescence, 60 min; inhibition, % at 12.5 µM; 6,200 tested, 60% active; AID 488918;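 active = mean inhibition above about 50%, limit read from the data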;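 also: plate controls were enzyme with DMSO for no effect and wells without caspase-3 for full effect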
Target sequence (P42574 28-227 limits assumed): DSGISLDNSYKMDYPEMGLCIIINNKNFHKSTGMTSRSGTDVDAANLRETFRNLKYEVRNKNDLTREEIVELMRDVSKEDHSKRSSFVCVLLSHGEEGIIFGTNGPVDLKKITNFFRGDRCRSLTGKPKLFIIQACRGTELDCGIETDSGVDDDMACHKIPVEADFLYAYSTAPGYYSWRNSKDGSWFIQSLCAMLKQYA
Luc interf = counter-screen for SENP inhibitors: luminescence interference; shares compounds with SENP7 block; Pre-incubated SENP8/Z-RLRGG-aminoluciferin, luciferase luminescence interference; inhibition, % at 12.5 µM; 6,200 tested, 39% active; AID 488919;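 active = mean inhibition above about 50% when retested at one dose, limit read from the data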;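 also: plate controls were DMSO wells with completed reaction for no effect and substrate without enzyme for full effect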
* = called active by the depositor; nt = no result shown.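 The calls were made as follows, unless noted: active = mean inhibition above about 50% in the one-dose retest (limit read from the data); inactive = the rest.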

SMILES	SENP1 inh	HSP90 inh	SENP7 block	SENP8 block-1	SENP8 block-2	SENP6 block	SENP8 conf	SENP6 conf	SENP7 conf	Casp3 select	Luc interf
O=C1C=C(Nc2ccc(F)cc2)c2ccccc2C1=O	-3	nt	45	72*	-237	82*	11	89*	23	40	-4
Cc1ccc(-c2nc3ccccc3n2C)o1	-2	8	83*	79*	-151	70*	91*	91*	98*	95*	90*
Nc1ccc(O)c2c(=O)cc(-c3ccccc3Cl)oc12	1	-1	36	53*	16	60*	-6	2	17	11	8
O=C(c1cc2ccccc2oc1=O)N(Cc1ccccc1)Cc1ccc2c(c1)OCO2	-1	-1	3	1	11	3	nt	nt	nt	nt	nt
CCOC(=O)C1=C(COC(=O)C2(C)CC2(Cl)Cl)NC(=O)NC1c1ccccc1 (stereo not given)	2	2	8	5	9	-28	nt	nt	nt	nt	nt
O=C1C=C(Nc2ccccc2O)c2ccccc2C1=O	30*	4	1	77*	-173	88*	-6	86*	67*	19	-5
COc1ccccc1N=c1oc2cc(O)ccc2cc1C(N)=O	-23	8	0	50	-285	91*	99*	100*	101*	99*	92*
O/N=C/c1nc2cc(Cl)ccc2o1	2	2	-5	-18	4	-8	nt	nt	nt	nt	nt
Cc1ccc(S(=O)(=O)N2C[C@H]3C(=O)C[C@@H](c4ccc(Cl)cc4)N(S(=O)(=O)c4ccc(C)cc4)[C@H]3C[C@H]2c2cccc3ccccc23)cc1	0	nt	nt	nt	13	nt	nt	nt	nt	nt	nt
CC(=O)Nc1ccc(NC(=O)CSc2nnc(NC(=O)c3cccc(F)c3)s2)cc1	2	0	52*	68*	-73	77*	62*	70*	91*	82*	19
CCOC(=O)N1CCN(C(=O)c2cn(C)c3ccc(S(=O)(=O)N(C)C4CCCCC4)cc3c2=O)CC1	1	-7	-4	0	11	9	nt	nt	nt	nt	nt
COc1cc(/C=C(\C#N)c2nc3ccccc3o2)ccc1O	-46	2	80*	90*	-53	95*	94*	94*	99*	86*	41
Clc1ccc2oc(-c3ccccn3)nc2c1	14	1	57*	28	-42	67*	33	56*	86*	78*	31
C#Cc1cccc(NC(=O)c2ccc3c(c2)C(=O)N(Cc2cccnc2)C3=O)c1	0	11	75*	47	16	60*	6	46	88*	54*	56*
Nc1nc(-c2nc3ccccc3[nH]2)cs1	-10	3	28	6	-30	52*	46	42	72*	78*	58*
COc1ccc(Cn2c(C3CC3)nc3ccc(NC(=O)C4CC4)cc3c2=O)cc1	-2	-2	67*	38	-93	8	9	3	92*	58*	-4
CCN1C(=O)/C(=C/C=C2/SCCN2C)SC1=S	27	8	77*	48	47*	80*	0	13	10	16	5
Nc1ccc(Oc2ccc3c(c2)C(=O)N(CC2CCCO2)C3=O)cc1 (stereo not given)	0	1	0	-5	11	-25	nt	nt	nt	nt	nt
Nc1c(C(=O)Nc2cccc(F)c2)nnn1-c1ccc2c(c1)OCCO2	4	9	83*	17	10	43	14	23	94*	69*	13
Cc1nc2ccc(C(=O)NCCc3c[nH]c4ccccc34)cn2c1N(C)C(=O)CCc1ccccc1	0	nt	nt	nt	-41	nt	nt	nt	nt	nt	nt
CCN(CC)S(=O)(=O)c1ccc(N2CCCC2)c(NC(=O)CC(C)(C)C)c1	-1	4	1	-5	10	-5	nt	nt	nt	nt	nt
COc1ccc(NC(=O)CC2C(=O)N(c3cccc(C)c3)C(=O)N2C2CCCCC2)cc1 (stereo not given)	2	4	-8	-7	-1	-23	nt	nt	nt	nt	nt
c1csc(-c2csc(-c3cccs3)n2)c1	-1	2	55*	20	-142	-16	42	60*	82*	34	44
Cc1ccsc1/C=C/c1ccc2cccc(O)c2n1	-18	2	91*	86*	-41	94*	95*	97*	101*	91*	84*
CC(=O)Nc1nc2ccccc2[nH]1	-1	0	1	2	-2	-16	nt	nt	nt	nt	nt
SMILES	SENP1 inh	HSP90 inh	SENP7 block	SENP8 block-1	SENP8 block-2	SENP6 block	SENP8 conf	SENP6 conf	SENP7 conf	Casp3 select	Luc interf
Cc1ccc(C(=O)/C=C/Nc2ccc([N+](=O)[O-])cc2Br)cc1	-21	7	3	-2	-18	-14	nt	nt	nt	nt	nt
CC(C)C(C)(C#N)NC(=O)CSc1nc2scc(-c3ccc(F)cc3)c2c(=O)n1Cc1ccccc1 (stereo not given)	2	-1	-1	-3	4	-1	nt	nt	nt	nt	nt
CCCCN(C1CCS(=O)(=O)C1)S(=O)(=O)c1cc(C)ccc1C (stereo not given)	2	nt	13	-3	9	-4	nt	nt	nt	nt	nt
O=C(O)c1ccc(-c2nc(-c3cccc(C(F)(F)F)c3)cs2)cc1	-1	2	nt	nt	-62	nt	nt	nt	nt	nt	nt
Nc1ccccc1Sc1nc2ccccc2[nH]1	1	1	23	57*	-6	61*	61*	58*	84*	86*	72*
Nc1nnnn1/N=C/c1ccc(O)cc1	-1	1	90*	89*	-40	95*	93*	93*	101*	98*	85*
Nc1ccc2nc(-c3ccc(Cl)cc3)[nH]c2c1	-100	nt	63*	66*	-433	75*	80*	81*	54*	45	81*
COc1cccc(CCNC(=O)CCc2nnc(-c3cc(C)oc3C)o2)c1	-4	-7	17	-10	-12	-1	nt	nt	nt	nt	nt
O=C(c1[nH]c(C(F)(F)F)nc1-c1ccccc1)N1CCOCC1	2	nt	nt	nt	-2	nt	nt	nt	nt	nt	nt
Cc1ccc(S(=O)(=O)NC(=O)C2(C)CCN2C(=O)Cc2cccs2)cc1 (stereo not given)	2	nt	nt	nt	26	nt	nt	nt	nt	nt	nt

Assay outcomes (PubChem)
